Test results from paper PMC8295177 (Cancer discovery, 2021).
“And” between values parts separate entries of the source, which are not always exact repeats. Equal values may be shown once.

Tests used:
[1] = system: EGFRex20ins mutants; conditions: cited from earlier work
[2] = system: unselected stage IV NSCLC; conditions: second-line monotherapy; cited from earlier work
[3] = system: patients treated with mobocertinib 160 mg daily; assay: Safety and tolerability; format: in vivo, human; conditions: for Treatment-related TEAE Anemia, Any Grade / Treatment-related TEAE Anemia, Grade ≥3 / Treatment-related TEAE Decreased appetite, Any Grade / Treatment-related TEAE Decreased appetite, Grade ≥3 / Treatment-related TEAE Dermatitis acneiform, Any Grade / Treatment-related TEAE Dermatitis acneiform, Grade ≥3 / Treatment-related TEAE Diarrhea, Any Grade / Treatment-related TEAE Diarrhea, Grade ≥3 / Treatment-related TEAE Dry skin, Any Grade / Treatment-related TEAE Dry skin, Grade ≥3 / Treatment-related TEAE Dyspepsia, Any Grade / Treatment-related TEAE Dyspepsia, Grade ≥3 / Treatment-related TEAE Fatigue, Any Grade / Treatment-related TEAE Fatigue, Grade ≥3 / Treatment-related TEAE GERD, Any Grade / Treatment-related TEAE GERD, Grade ≥3 / Treatment-related TEAE Increased lipase, Any Grade / Treatment-related TEAE Increased lipase, Grade ≥3 / Treatment-related TEAE Nausea, Any Grade / Treatment-related TEAE Nausea, Grade ≥3 / Treatment-related TEAE Paronychia, Any Grade / Treatment-related TEAE Paronychia, Grade ≥3 / Treatment-related TEAE Pruritus, Any Grade / Treatment-related TEAE Pruritus, Grade ≥3 / Treatment-related TEAE Rash maculo-papular, Any Grade / Treatment-related TEAE Rash maculo-papular, Grade ≥3 / Treatment-related TEAE Rash, Any Grade / Treatment-related TEAE Rash, Grade ≥3 / Treatment-related TEAE Stomatitis, Any Grade / Treatment-related TEAE Stomatitis, Grade ≥3 / Treatment-related TEAE Vomiting, Any Grade / Treatment-related TEAE Vomiting, Grade ≥3: number (%) of patients
In short: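 Safety pooled phase 1 and phase 2 patients who received at least one dose at an initial 160 mg daily, given orally in continuous 28-day cycles. Treatment-related TEAEs were tallied at any grade and at grade ≥3. The EGFRex20ins NSCLC subgroup came from dose escalation plus expansion cohort 1. Grade 3–4 toxicity led to withholding the drug, with up to two dose reductions allowed.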

[4] = Plasma pharmacokinetics of mobocertinib in dose-escalation patients; format: in vivo, human; conditions: oral
In short: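 Patients with NSCLC took oral capsules once daily in continuous 28-day cycles. Plasma was sampled at prespecified times after the first dose (Cycle 1, Day 1) and at steady state (Cycle 2, Day 1). Drug and active metabolites were quantified by validated LC-MS. Tmax, Cmax and AUC0–24 came from noncompartmental analysis. Effective half-life was derived from accumulation as a geometric mean.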

[5] = system: previously treated NSCLC with EGFRex20ins mutations; assay: Investigator-assessed antitumor activity; format: in vivo, human; conditions: for Best confirmed response: Stable disease: observed ≥6 weeks after first dose
[6] = system: patients with advanced NSCLC refractory to standard therapies; assay: Phase 1 dose-escalation study; format: in vivo
[7] = 28 patients with EGFRex20ins mutations treated at 160 mg daily
[8] = 136 patients treated at 160 mg daily
[9] = all patients treated at 160 mg daily (n=136)
[10] = patients with EGFRex20ins treated at 160 mg daily (n=28)
[11] = 80 mg total daily dose (n=9), includes 80 mg daily and 40 mg twice daily

## C=CC(=O)N1CCC(Oc2cc3c(Nc4ccc(Cl)c(Cl)c4F)ncnc3cc2OC)CC1 [Poziotinib]
[1]
  inhibition of EGFRex20ins mutants in vitro: potent inhibition

## CC(=O)O[C@@]12CO[C@@H]1C[C@H](O)[C@@]1(C)C(=O)[C@H](O)C3=C(C)[C@@H](OC(=O)[C@H](O)[C@@H](NC(=O)OC(C)(C)C)c4ccccc4)C[C@@](O)([C@@H](OC(=O)c4ccccc4)[C@H]21)C3(C)C [Docetaxel]
[2]
  median duration of response: approximately 6 months

## C=CC(=O)Nc1cc(Nc2ncc(C(=O)OC(C)C)c(-c3cn(C)c4ccccc34)n2)c(OC)cc1N(C)CCN(C)C [mobocertinib]
[3]; [7]
  patients with AEs leading to discontinuation: 25%
  patients with AEs requiring dose interruption: 57%
  patients with AEs requiring dose reduction: 18%
[3]; [8]
  patients who experienced a treatment-emergent adverse event (TEAE): 99%
  patients with TEAEs considered related to mobocertinib treatment: 96%
  patients with TEAEs requiring discontinuation: 16%
  patients with TEAEs requiring dose interruption: 54%
  patients with TEAEs requiring dose reduction: 17%
  patients with grade 3 or higher treatment-related TEAEs: 40%
  patients with serious treatment-related TEAEs: 13%
  serious treatment-related TEAE diarrhea, patients: 4%
  serious treatment-related TEAE vomiting, patients: 4%
  treatment-related diarrhea, any grade, patients: 83%
  treatment-related diarrhea, grade ≥3, patients: 21%
  treatment-related nausea, any grade, patients: 43%
  treatment-related rash, any grade, patients: 33%
  treatment-related vomiting, any grade, patients: 26%
[3]; 136 patients treated at 160 mg daily (7/136)
  diarrhea leading to discontinuation, patients: 5%
[3]; [9]
  Treatment-related TEAE Anemia, Any Grade: 19 (14)
  Treatment-related TEAE Anemia, Grade ≥3: 3 (2)
  Treatment-related TEAE Decreased appetite, Any Grade: 29 (21)
  Treatment-related TEAE Decreased appetite, Grade ≥3: 1 (1)
  Treatment-related TEAE Dermatitis acneiform, Any Grade: 19 (14)
  Treatment-related TEAE Dermatitis acneiform, Grade ≥3: 1 (1)
  Treatment-related TEAE Diarrhea, Any Grade: 113 (83)
  Treatment-related TEAE Diarrhea, Grade ≥3: 28 (21)
  Treatment-related TEAE Dry skin, Any Grade: 30 (22)
  Treatment-related TEAE Dry skin, Grade ≥3: 0
  Treatment-related TEAE Dyspepsia, Any Grade: 16 (12)
  Treatment-related TEAE Dyspepsia, Grade ≥3: 0
  Treatment-related TEAE Fatigue, Any Grade: 28 (21)
  Treatment-related TEAE Fatigue, Grade ≥3: 2 (1)
  Treatment-related TEAE GERD, Any Grade: 17 (13)
  Treatment-related TEAE GERD, Grade ≥3: 0
  Treatment-related TEAE Increased lipase, Any Grade: 15 (11)
  Treatment-related TEAE Increased lipase, Grade ≥3: 7 (5)
  Treatment-related TEAE Nausea, Any Grade: 58 (43)
  Treatment-related TEAE Nausea, Grade ≥3: 5 (4)
  Treatment-related TEAE Paronychia, Any Grade: 22 (16)
  Treatment-related TEAE Paronychia, Grade ≥3: 0
  Treatment-related TEAE Pruritus, Any Grade: 14 (10)
  Treatment-related TEAE Pruritus, Grade ≥3: 0
  Treatment-related TEAE Rash maculo-papular, Any Grade: 22 (16)
  Treatment-related TEAE Rash maculo-papular, Grade ≥3: 1 (1)
  Treatment-related TEAE Rash, Any Grade: 45 (33)
  Treatment-related TEAE Rash, Grade ≥3: 1 (1)
  Treatment-related TEAE Stomatitis, Any Grade: 28 (21)
  Treatment-related TEAE Stomatitis, Grade ≥3: 5 (4)
  Treatment-related TEAE Vomiting, Any Grade: 36 (26)
  Treatment-related TEAE Vomiting, Grade ≥3: 5 (4)
[3]; [10]
  Treatment-related TEAE Anemia, Any Grade: 5 (18)
  Treatment-related TEAE Anemia, Grade ≥3: 0
  Treatment-related TEAE Decreased appetite, Any Grade: 11 (39)
  Treatment-related TEAE Decreased appetite, Grade ≥3: 0
  Treatment-related TEAE Dermatitis acneiform, Any Grade: 5 (18)
  Treatment-related TEAE Dermatitis acneiform, Grade ≥3: 0
  Treatment-related TEAE Diarrhea, Any Grade: 23 (82)
  Treatment-related TEAE Diarrhea, Grade ≥3: 9 (32)
  Treatment-related TEAE Dry skin, Any Grade: 5 (18)
  Treatment-related TEAE Dry skin, Grade ≥3: 0
  Treatment-related TEAE Dyspepsia, Any Grade: 6 (21)
  Treatment-related TEAE Dyspepsia, Grade ≥3: 0
  Treatment-related TEAE Fatigue, Any Grade: 4 (14)
  Treatment-related TEAE Fatigue, Grade ≥3: 1 (4)
  Treatment-related TEAE GERD, Any Grade: 3 (11)
  Treatment-related TEAE GERD, Grade ≥3: 0
  Treatment-related TEAE Increased lipase, Any Grade: 7 (25)
  Treatment-related TEAE Increased lipase, Grade ≥3: 2 (7)
  Treatment-related TEAE Nausea, Any Grade: 11 (39)
  Treatment-related TEAE Nausea, Grade ≥3: 3 (11)
  Treatment-related TEAE Paronychia, Any Grade: 8 (29)
  Treatment-related TEAE Paronychia, Grade ≥3: 0
  Treatment-related TEAE Pruritus, Any Grade: 5 (18)
  Treatment-related TEAE Pruritus, Grade ≥3: 0
  Treatment-related TEAE Rash maculo-papular, Any Grade: 7 (25)
  Treatment-related TEAE Rash maculo-papular, Grade ≥3: 1 (4)
  Treatment-related TEAE Rash, Any Grade: 13 (46)
  Treatment-related TEAE Rash, Grade ≥3: 0
  Treatment-related TEAE Stomatitis, Any Grade: 6 (21)
  Treatment-related TEAE Stomatitis, Grade ≥3: 2 (7)
  Treatment-related TEAE Vomiting, Any Grade: 10 (36)
  Treatment-related TEAE Vomiting, Grade ≥3: 2 (7)
[4]; human, plasma
  half-life: 11 to 17 h
[4]; dose range 5 mg to 180 mg daily
  exposure (AUC0–24) dose dependence: approximately dose-proportional
[5]; 80 mg total daily dose (n=9)
  Best confirmed response: Not evaluated: 0 n (%)
  Best confirmed response: Progressive disease: 1 (11) n (%)
  Best confirmed response: Stable disease: 6 (67) n (%)
[5]; [11]
  Best confirmed response: Complete response: 1 (11) n (%)
  Best confirmed response: Partial response: 1 (11) n (%)
[5]; 120 mg daily (4/21)
  confirmed ORR: 19%
[5]; 120 mg daily (n=21)
  Best confirmed response: Complete response: 1 (5) n (%)
  Best confirmed response: Not evaluated: 3 (14) n (%)
  Best confirmed response: Partial response: 3 (14) n (%)
  Best confirmed response: Progressive disease: 3 (14) n (%)
  Best confirmed response: Stable disease: 11 (52) n (%)
[5]; 160 mg daily (12/28; 95% CI 24–63%)
  investigator-assessed confirmed ORR: 43%
[5]; 160 mg daily (24/28; 95% CI 67–96%)
  disease control rate: 86%
[5]; 160 mg daily (n=28)
  Best confirmed response: Complete response: 0 n (%)
  Best confirmed response: Not evaluated: 2 (7) n (%)
  Best confirmed response: Partial response: 12 (43) n (%)
  Best confirmed response: Progressive disease: 2 (7) n (%)
  Best confirmed response: Stable disease: 12 (43) n (%)
[5]; 160 mg daily, 28 EGFRex20ins patients (95% CI 4.4–15.6)
  median PFS: 7.3 months and 7 months
[5]; 160 mg daily, 28 EGFRex20ins patients (95% CI 5.0–not reached)
  median duration of response in confirmed responders: 14 months and 13.9 months
[5]; 160 mg daily, 28 EGFRex20ins patients (95% CI 16–53%)
  12-month event-free rate (PFS): 34%
[5]; 160 mg daily, patients with baseline brain metastases (3/12; 95% CI 5–57%)
  investigator-assessed confirmed ORR: 25%
[5]; 160 mg daily, patients with baseline brain metastases (95% CI 1.8–15.9)
  median investigator-assessed PFS: 3.7 months
[5]; 160 mg daily, patients with baseline brain metastases (95% CI 3–52%)
  12-month event-free rate (PFS): 23%
[5]; 160 mg daily, patients without baseline brain metastases (9/16; 95% CI 30–80%)
  investigator-assessed confirmed ORR: 56%
[5]; 160 mg daily, patients without baseline brain metastases (95% CI 5.0–16.6)
  median duration of response in confirmed responders: 13.8 months
[5]; 160 mg daily, patients without baseline brain metastases (95% CI 18–66%)
  12-month event-free rate (PFS): 43%
[5]; 5–40 mg daily (0/12)
  confirmed ORR: 0%
[5]; 5–40 mg daily (n=12)
  Best confirmed response: Complete response: 0 n (%)
  Best confirmed response: Not evaluated: 2 (17) n (%)
  Best confirmed response: Partial response: 0 n (%)
  Best confirmed response: Progressive disease: 7 (58) n (%)
  confirmed ORR: 0 [0–26] n (%) [95% CI]
  Best confirmed response: Stable disease: 3 (25) n (%)
[5]; 80-mg total daily dose (2/9)
  confirmed ORR: 22%
[6]; human, in vivo, po, 28 days
  recommended phase 2 dose (RP2D): 160 mg daily
[6]; oral, 28-day cycles, dose escalation 5-180 mg daily
  maximum tolerated dose (MTD): 160 mg daily
